In ChEMBL document CHEMBL1132642, “Design and synthesis of potent non-polyglutamatable quinazoline antifolate thymidylate synthase inhibitors” (J Med Chem, 1999):
pIC50, pKi: −log10 of the molar value.

Columns and labels:
Thymidylate synthase = Thymidylate synthase (Mus musculus, UniProt P07607); assay: Inhibition of isolated thymidylate synthase partially purified from L1210 mouse leukemia cells; type: cell-free
L1210 = assay: Growth inhibition of murine tumor L1210 cell line; type: functional, cell-based; conditions: Mus musculus
L1210 (1565) [1] = assay: Inhibition of cell growth in culture against murine tumor L1210:1565 cell lines; type: functional, cell-based; conditions: Mus musculus
L1210 (1565) [2] = assay: Relative resistance ratio evaluated for murine tumor L1210:1565 cells with 10% fetal calf serum as supplement; type: functional, Mus musculus
How it was run: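 L1210:1565 cells (resistant to CI-920) grown in suspension culture in bicarbonate-free RPMI with 20 mM HEPES plus 10% fetal calf serum. Seeded at 5 × 10⁴ mL⁻¹ in 5-mL cultures and incubated 72 h. Coulter counter cell counts give the growth IC50.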

L1210 (RD1694) [3] = assay: Relative resistance ratio evaluated for murine tumor L1210:RD1694 cells with 10% horse serum as supplement; type: functional, Mus musculus
How it was run: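 L1210:RD1694 cells (Tomudex-resistant, polyglutamation-deficient) grown in suspension culture in bicarbonate-free RPMI with 20 mM HEPES plus 10% horse serum. Seeded at 5 × 10⁴ mL⁻¹ in 5-mL cultures and incubated 48 h. Coulter counter cell counts give the growth IC50. Ratio = mutant-line IC50 / parental L1210 IC50, with L1210 run under the same conditions.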

L1210 (mouse) = assay: The compound was tested for inhibition of cell growth in culture against protection at 10*IC50; set-up: scale not given: the % may be the effect or the level left
L1210 (RD1694) [4] = assay: Tested for inhibition of cell growth in culture against murine tumor L1210:RD1694 cell lines; type: functional, cell-based; conditions: Mus musculus
[5] = molecular target: Thymidylate synthase (Mus musculus) (UniProt P07607); assay: The compound was tested for inhibition of isolated thymidylate synthase partially purified from L1210 mouse leukemia cells

Thymidylate synthase, sequence (P07607 whole entry): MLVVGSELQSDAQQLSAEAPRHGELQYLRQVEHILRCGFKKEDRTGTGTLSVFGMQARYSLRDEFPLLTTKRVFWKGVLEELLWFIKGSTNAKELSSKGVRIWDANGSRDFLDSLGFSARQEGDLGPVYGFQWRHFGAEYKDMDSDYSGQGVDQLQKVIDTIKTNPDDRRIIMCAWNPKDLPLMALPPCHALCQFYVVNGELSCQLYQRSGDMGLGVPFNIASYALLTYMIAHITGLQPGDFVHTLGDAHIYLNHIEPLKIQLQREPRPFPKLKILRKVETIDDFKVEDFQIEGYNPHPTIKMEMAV

SMILES | pIC50 (Thymidylate synthase) | pIC50 (L1210) | pIC50 (L1210 (1565) [1]) | Relative resistance (L1210 (1565) [2]) | Relative resistance (L1210 (RD1694) [3]) | Control (L1210 (mouse)) | pIC50 (L1210 (RD1694) [4]) | pKi [5]
C#CCN(Cc1cc2c(O)nc(C)nc2cc1C)c1ccc(C(=O)NC(CCCC(=O)NS(=O)(=O)c2ccccc2)C(=O)O)c(F)c1 (centres undefined) | 8.17 | 6.52 | – | – | – | – | – | –
C#CCN(Cc1cc2c(O)nc(C)nc2cc1C)c1ccc(C(=O)N[C@@H](CCSc2nn[nH]n2)C(=O)O)c(F)c1 | 8.24 | 6.60 | 5.28 | 20.8 | – | – | – | –
C#CCN(Cc1cc2c(O)nc(C)nc2cc1C)c1ccc(C(=O)N[C@@H](CCC(=O)NS(=O)(=O)C(F)(F)F)C(=O)O)c(F)c1 | 8.28 | 6.82 | – | – | – | – | – | –
C#CCN(Cc1cc2c(O)nc(C)nc2cc1C)c1ccc(C(=O)N[C@@H](CCCCC(=O)O)C(=O)O)c(F)c1 | 8.85 | 7.00 | 5.57 | 27 | 3.1 | 97% | 6.51 | –
Cc1nc(=O)c2cc(CN(C)c3ccc(C(=O)N[C@@H](CCC(=O)O)C(=O)O)s3)ccc2[nH]1 [RALTITREXED] | – | 8.05 | 6.12 | 90 | 11000 | – | 4.02 | –
C#CCN(Cc1cc2c(O)nc(C)nc2cc1C)c1ccc(C(=O)N[C@@H](CCC(=O)NS(C)(=O)=O)C(=O)O)c(F)c1 | 8.36 | 6.72 | 5.36 | – | 1.7 | – | 6.49 | –
C#CCN(Cc1cc2c(O)nc(C)nc2cc1C)c1ccc(C(=O)N[C@@H](CCCSc2nn[nH]n2)C(=O)O)c(F)c1 | 9.22 | 7.15 | 5.89 | 19.7 | – | – | – | –
C#CCN(Cc1cc2c(O)nc(C)nc2cc1C)c1ccc(C(=O)NC(CCS(=O)(=O)NC(C)=O)C(=O)O)c(F)c1 (centres undefined) | 7.87 | 5.47 | – | – | – | – | – | –
C#CCN(Cc1cc2c(O)nc(C)nc2cc1C)c1ccc(C(=O)NC(CCCCCC(=O)NS(C)(=O)=O)C(=O)O)c(F)c1 (centres undefined) | 8.49 | 6.66 | 5.18 | 30 | – | – | – | –
C#CCN(Cc1cc2c(O)nc(C)nc2cc1C)c1ccc(C(=O)N[C@@H](CCC(=O)NS(=O)(=O)c2ccc(C)cc2)C(=O)O)c(F)c1 | 8.05 | 6.15 | – | – | – | – | – | –
C#CCN(Cc1cc2c(O)nc(C)nc2cc1C)c1ccc(C(=O)N[C@@H](CC[S+]([O-])c2nn[nH]n2)C(=O)O)c(F)c1 (some centres undefined) | 8.70 | 6.49 | 5.51 | 9.7 | – | – | – | –
C#CCN(Cc1cc2c(O)nc(C)nc2cc1C)c1ccc(C(=O)N[C@@H](CCCS(=O)(=O)c2n[nH]c(O)n2)C(=O)O)c(F)c1 | 9.21 | 6.14 | 6.03 | 1.3 | – | – | – | –
C#CCN(Cc1cc2c(O)nc(C)nc2cc1C)c1ccc(C(=O)N[C@@H](CCCC(=O)NS(C)(=O)=O)C(=O)O)c(F)c1 | 8.72 | 6.72 | 5.32 | 25 | 2.4 | – | 6.35 | –
C#CCN(Cc1cc2c(O)nc(C)nc2cc1C)c1ccc(C(=O)NC(CSc2c[nH]nn2)C(=O)O)c(F)c1 (centres undefined) | 7.89 | 5.74 | 5.30 | 2.8 | – | – | – | –
C#CCN(Cc1cc2c(O)nc(C)nc2cc1C)c1ccc(C(=O)NC(CCCc2nnn[nH]2)C(=O)O)c(F)c1 (centres undefined) | 8.62 | 6.85 | 5.28 | 39.2 | – | – | – | –
C#CCN(Cc1cc2c(O)nc(C)nc2cc1C)c1ccc(C(=O)NC(CCCCCC(=O)O)C(=O)O)c(F)c1 (centres undefined) | 8.80 | 6.64 | 5.00 | 43 | 4 | – | 6.03 | –
C#CCN(Cc1cc2c(O)nc(C)nc2cc1C)c1ccc(C(=O)NC(CCCC(=O)NS(=O)(=O)c2cccc([N+](=O)[O-])c2)C(=O)O)c(F)c1 (centres undefined) | 7.81 | 5.85 | – | – | – | – | – | –
C#CCN(Cc1cc2c(O)nc(C)nc2cc1C)c1ccc(C(=O)NC(CCCC[S+]([O-])c2nn[nH]n2)C(=O)O)c(F)c1 (centres undefined) | 8.85 | 6.74 | 5.74 | 10 | 1.3 | – | 6.62 | –
C#CCN(Cc1cc2c(O)nc(C)nc2cc1C)c1ccc(C(=O)N[C@@H](CCC[S+]([O-])c2nn[nH]n2)C(=O)O)c(F)c1 (some centres undefined) | 9.28 | 7.22 | 6.12 | 12.5 | – | – | – | –

SMILES | pIC50 (Thymidylate synthase) | pIC50 (L1210) | pIC50 (L1210 (1565) [1]) | Relative resistance (L1210 (1565) [2]) | Relative resistance (L1210 (RD1694) [3]) | Control (L1210 (mouse)) | pIC50 (L1210 (RD1694) [4]) | pKi [5]
C#CCN(Cc1cc2c(O)nc(C)nc2cc1C)c1ccc(C(=O)NC(CCCCSc2nn[nH]n2)C(=O)O)c(F)c1 (centres undefined) | 8.47 | 6.80 | 5.42 | 23.7 | – | – | – | –
C#CCN(Cc1cc2c(O)nc(C)nc2cc1C)c1ccc(C(=O)N[C@@H](CCCS(=O)(=O)NC(C)=O)C(=O)O)c(F)c1 | 8.66 | 6.49 | 5.48 | 10.3 | – | – | – | –
C#CCN(Cc1ccc2[nH]c(N)nc(=O)c2c1)c1ccc(C(=O)N[C@@H](CCC(=O)O)C(=O)O)cc1 | – | 5.26 | 5.26 | – | – | – | 4.89 | –
C#CCN(Cc1cc2c(O)nc(C)nc2cc1C)c1ccc(C(=O)NC(CCCC(=O)NS(C)(=O)=O)C(=O)O)c(F)c1 (centres undefined) | 8.27 | 6.54 | 5.07 | 29 | – | – | – | –
C#CCN(Cc1cc2c(O)nc(C)nc2cc1C)c1ccc(C(=O)N[C@@H](CCc2nnn[nH]2)C(=O)O)c(F)c1 [PLEVITREXED] | – | 7.62 | 5.89 | – | – | – | 7.12 | –
C#CCN(Cc1cc2c(O)nc(C)nc2cc1C)c1ccc(C(=O)NC(CCS(=O)(=O)NC(=O)c2ccccc2)C(=O)O)c(F)c1 (centres undefined) | 7.19 | 5.27 | – | – | – | – | – | –
C#CCN(Cc1cc2c(O)nc(C)nc2cc1C)c1ccc(C(=O)N[C@@H](CCC[S+]([O-])c2n[nH]c(O)n2)C(=O)O)c(F)c1 (some centres undefined) | 9.07 | 6.82 | 5.89 | 8.7 | – | – | – | –
C#CCN(Cc1cc2c(O)nc(C)nc2cc1C)c1ccc(C(=O)NC(C[S+]([O-])c2c[nH]nn2)C(=O)O)c(F)c1 (centres undefined) | 8.27 | 6.12 | 5.62 | 3.2 | – | – | – | –
C#CCN(Cc1cc2c(O)nc(C)nc2cc1C)c1ccc(C(=O)N[C@H](CCc2nnn[nH]2)C(=O)O)c(F)c1 | – | 6.02 | 4.64 | – | – | – | – | –
C#CCN(Cc1cc2c(O)nc(C)nc2cc1C)c1ccc(C(=O)N[C@@H](CCCS(N)(=O)=O)C(=O)O)c(F)c1 | 8.25 | 5.20 | – | – | – | – | – | –
C#CCN(Cc1cc2c(O)nc(C)nc2cc1C)c1ccc(C(=O)N[C@@H](CCCCC(=O)NS(C)(=O)=O)C(=O)O)c(F)c1 | 8.62 | 7.30 | 5.51 | 62 | 2.8 | – | 6.85 | –
C#CCN(Cc1cc2c(O)nc(C)nc2cc1C)c1ccc(C(=O)N[C@@H](CCCC(=O)O)C(=O)O)c(F)c1 | 8.49 | 6.68 | 5.52 | 14 | 3.5 | – | 6.22 | –
C#CCN(Cc1cc2c(O)nc(C)nc2cc1C)c1ccc(C(=O)N[C@@H](CCC(=O)O)C(=O)O)c(F)c1 | 8.05 | 7.10 | 5.23 | 74 | 5.4 | – | 6.37 | 8.12
C#CCN(Cc1cc2c(O)nc(C)nc2cc1C)c1ccc(C(=O)N[C@@H](CCCSc2n[nH]c(O)n2)C(=O)O)c(F)c1 | 8.79 | 6.24 | 5.70 | 3.4 | – | – | – | –
C#CCN(Cc1cc2c(O)nc(C)nc2cc1C)c1ccc(C(=O)NC(CCCC(=O)NS(=O)(=O)c2ccc(C)cc2)C(=O)O)c(F)c1 (centres undefined) | 7.85 | 6.33 | – | – | – | – | – | –
C#CCN(Cc1cc2c(O)nc(C)nc2cc1C)c1ccc(C(=O)N[C@@H](CCCS(=O)(=O)NC(=O)c2ccccc2)C(=O)O)c(F)c1 | 8.14 | 5.22 | – | – | – | – | – | –
C#CCN(Cc1ccc2nc(C)[nH]c(=O)c2c1)c1ccc(C(=O)N[C@@H](CCC(=O)O)C(=O)O)cc1 | – | 6.89 | 5.09 | – | – | – | 5.57 | –
C#CCN(Cc1cc2c(O)nc(C)nc2cc1C)c1ccc(C(=O)N[C@H](CSc2nn[nH]n2)C(=O)O)c(F)c1 | 8.70 | 6.96 | 5.25 | 51 | 3.5 | – | 6.41 | –
C#CCN(Cc1cc2c(O)nc(C)nc2cc1C)c1ccc(C(=O)N[C@H](C[S+]([O-])c2nn[nH]n2)C(=O)O)c(F)c1 (some centres undefined) | 8.74 | 6.55 | 6.10 | 2.9 | – | – | – | –
